≈ marks a conversion by molar mass, not a printed value. Calls of active or inactive are those of the source. The calls are words filed in the database; no cut-off is given here.
Assays:
[1] = tested on: Saccharomyces cerevisiae; assay: ROS production in Saccharomyces cerevisiae cells at 10 uM; type: functional, organism-based
Outline: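 Yeast cells (10^7 cells/ml) preloaded with 40 µM DCFH-DA in YPD at 30 °C for 60 min, then exposed to compound in YPD at 30 °C for 60 min. Cells washed and resuspended in PBS. Fluorescence read at ex 480/em 530 nm and given in arbitrary units.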

[2] = tested on: Aspergillus niger; assay: Antifungal activity against Aspergillus niger ATCC 6275; type: functional
[3] = tested on: Mucor mucedo; assay: Antifungal activity against Mucor mucedo IFO 7684; type: functional
[4] = tested on: Rhizopus arrhizus; assay: Antifungal activity against Rhizopus oryzae IFO 4766; type: functional
[5] = tested on: Schizosaccharomyces pombe; assay: Antimicrobial activity against Schizosaccharomyces pombe IFO 0342; type: functional
[6] = tested on: Candida albicans; assay: Antimicrobial activity against Candida albicans IFO 1061; type: functional
[7] = tested on: Escherichia coli; assay: Antibacterial activity against Escherichia coli IFO 2545; type: functional
Outline: (§1)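 MIC by serial twofold broth dilution; bacteria grown in 3% nutrient broth at 37 °C, read after 24 h of cultivation.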

[8] = tested on: Penicillium chrysogenum; assay: Antifungal activity against Penicillium chrysogenum IFO 4626; type: functional
[9] = tested on: Schizosaccharomyces pombe; assay: Antimicrobial activity against Schizosaccharomyces pombe L972 h-; type: functional
[10] = tested on: Saccharomyces cerevisiae; assay: Antimicrobial activity against Saccharomyces cerevisiae X2180 1A; type: functional
[11] = tested on: Bacillus subtilis; assay: Antibacterial activity against Bacillus subtilis IFO 3007; type: functional; outline: as §1
[12] = tested on: Micrococcus luteus; assay: Antibacterial activity against Micrococcus luteus IFO 3333; type: functional; outline: as §1
[13] = tested on: Saccharomyces cerevisiae; assay: Antimicrobial activity against Saccharomyces cerevisiae IFO 0203; type: functional
[14] = tested on: Rhodotorula mucilaginosa; assay: Antimicrobial activity against Rhodotorula mucilaginosa IFO 0001; type: functional
[15] = tested on: Schizosaccharomyces pombe; assay: Antimicrobial activity against Schizosaccharomyces pombe SA21 h+; type: functional
[16] = tested on: Saccharomyces cerevisiae; assay: ROS production in Saccharomyces cerevisiae cells at lethal concentration; type: functional, organism-based
Outline: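 S. cerevisiae cells (10^7 cells/ml) preloaded with 40 µM DCFH-DA in YPD medium, 30 °C, 60 min. Then exposed to compound in YPD at 30 °C for 60 min, washed and resuspended in phosphate-buffered saline. Fluorescence of 10^7 cells read at excitation 480 nm, emission 530 nm. Intensity reported directly as arbitrary units.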

SMILES	Activity [1]	MIC [2]	MIC [3]	MIC [4]	MIC [5]	MIC [6]	MIC [7]	MIC [8]	MIC [9]	MIC [10]	MIC [11]	MIC [12]	MIC [13]	MIC [14]	MIC [15]	Activity [16]
C[C@@H]1[C@H](O)[C@@H](C)/C=C/C=C/C=C/C=C/C=C/C=C/C=C/[C@H](O[C@@H]2O[C@H](C)[C@@H](O)[C@H](N)[C@@H]2O)C[C@@H]2O[C@](O)(C[C@@H](O)C[C@@H](O)[C@H](O)CC[C@@H](O)C[C@@H](O)CC(=O)O[C@H]1C)C[C@H](O)[C@H]2C(=O)O	inactive	–	–	–	–	–	–	–	–	–	–	–	–	–	–	–
CCCCCCCCCCCC/N=C(\N)NC	–	50 µM (≈ 12.1 µg/mL)	50 µM (≈ 12.1 µg/mL)	200 µM (≈ 48.3 µg/mL)	50 µM (≈ 12.1 µg/mL)	400 µM (≈ 96.6 µg/mL)	50 µM (≈ 12.1 µg/mL)	25 µM (≈ 6.04 µg/mL)	50 µM (≈ 12.1 µg/mL)	100 µM (≈ 24.1 µg/mL)	25 µM (≈ 6.04 µg/mL)	> 400 µM	100 µM (≈ 24.1 µg/mL)	50 µM (≈ 12.1 µg/mL)	50 µM (≈ 12.1 µg/mL)	–
CCCCCCCCCCCCCCCC/N=C(\N)NC	–	25 µM (≈ 7.44 µg/mL)	12.5 µM (≈ 3.72 µg/mL)	50 µM (≈ 14.9 µg/mL)	25 µM (≈ 7.44 µg/mL)	200 µM (≈ 59.5 µg/mL)	50 µM (≈ 14.9 µg/mL)	6.25 µM (≈ 1.86 µg/mL)	12.5 µM (≈ 3.72 µg/mL)	100 µM (≈ 29.8 µg/mL)	12.5 µM (≈ 3.72 µg/mL)	> 400 µM	50 µM (≈ 14.9 µg/mL)	12.5 µM (≈ 3.72 µg/mL)	12.5 µM (≈ 3.72 µg/mL)	Active
C/N=C(/N)NCCCCCCCCCCCC(=O)O	–	> 400 µM	400 µM (≈ 109 µg/mL)	> 400 µM	200 µM (≈ 54.3 µg/mL)	400 µM (≈ 109 µg/mL)	400 µM (≈ 109 µg/mL)	400 µM (≈ 109 µg/mL)	200 µM (≈ 54.3 µg/mL)	400 µM (≈ 109 µg/mL)	100 µM (≈ 27.1 µg/mL)	400 µM (≈ 109 µg/mL)	> 400 µM	200 µM (≈ 54.3 µg/mL)	200 µM (≈ 54.3 µg/mL)	–
C/N=C(/N)NCCC/C=C/CCC[C@H](C)C[C@H](C)[C@H]1OC(=O)C(C)C(O)/C=C/C(C)C(O)CC(O)C(C)C(O)CCC(C)C(O)CC2(O)OC(CC(OC(=O)CC(=O)O)CC(O)CC(O)C(C)C(O)/C=C/C=C/C1C)CC(O)C2O (stereo not given in full) [NIPHIMYCIN]	–	2 µM (≈ 2.28 µg/mL)	10 µM (≈ 11.4 µg/mL)	1 µM (≈ 1.14 µg/mL)	–	2 µM (≈ 2.28 µg/mL)	–	1 µM (≈ 1.14 µg/mL)	2 µM (≈ 2.28 µg/mL)	5 µM (≈ 5.71 µg/mL)	5 µM (≈ 5.71 µg/mL)	–	–	2 µM (≈ 2.28 µg/mL)	–	Active
CCCCCCCC/N=C(\N)NC	–	> 400 µM	> 400 µM	> 400 µM	400 µM (≈ 74.1 µg/mL)	> 400 µM	400 µM (≈ 74.1 µg/mL)	100 µM (≈ 18.5 µg/mL)	200 µM (≈ 37.1 µg/mL)	> 400 µM	> 400 µM	> 400 µM	> 400 µM	> 400 µM	400 µM (≈ 74.1 µg/mL)	–
C/N=C(/N)NCCCCCCCCCCCCO	–	> 400 µM	> 400 µM	> 400 µM	> 400 µM	> 400 µM	> 400 µM	> 400 µM	> 400 µM	> 400 µM	> 400 µM	> 400 µM	> 400 µM	> 400 µM	> 400 µM	–
CCCC/N=C(\N)NC	–	> 400 µM	> 400 µM	> 400 µM	> 400 µM	> 400 µM	400 µM (≈ 51.7 µg/mL)	100 µM (≈ 12.9 µg/mL)	> 400 µM	> 400 µM	> 400 µM	> 400 µM	> 400 µM	> 400 µM	> 400 µM	–
CNC(=N)NCCCCCCCCCCCC(=O)OC	–	200 µM (≈ 57.1 µg/mL)	> 400 µM	> 400 µM	400 µM (≈ 114 µg/mL)	> 400 µM	400 µM (≈ 114 µg/mL)	200 µM (≈ 57.1 µg/mL)	400 µM (≈ 114 µg/mL)	> 400 µM	400 µM (≈ 114 µg/mL)	> 400 µM	> 400 µM	200 µM (≈ 57.1 µg/mL)	400 µM (≈ 114 µg/mL)	–

Reference: ChEMBL document CHEMBL1139668, “Structure-activity relationship studies on niphimycin, a guanidylpolyol macrolide antibiotic. Part 1: The role of the N-methyl-N''-alkylguanidinium moiety” (2006)
